Key:
[1] = target: Beta-1 adrenergic receptor (Homo sapiens) (UniProt P08588); settings: CHO
[2] = target: Beta-3 adrenergic receptor (Homo sapiens) (UniProt P13945); test: Intrinsic activity against Beta3-AR expressed in CHO cells in cAMP-RIA assay; type: functional, cell-based
[3] = target: Beta-3 adrenergic receptor (Homo sapiens) (UniProt P13945); test: Agonistic potency against Beta3-AR expressed in CHO cells by using cAMP-RIA assay; type: functional, cell-based
[4] = target: Beta-1 adrenergic receptor (Homo sapiens) (UniProt P08588); settings: CHO; remark: listed apart in the source
[5] = target: Beta-2 adrenergic receptor (Homo sapiens) (UniProt P07550); settings: CHO
[6] = target: Beta-2 adrenergic receptor (Homo sapiens) (UniProt P07550); settings: CHO; remark: listed apart in the source
[7] = target: Beta-3 adrenergic receptor (Homo sapiens) (UniProt P13945); settings: CHO
[8] = target: Beta-3 adrenergic receptor (Homo sapiens) (UniProt P13945); settings: CHO; remark: listed apart in the source
[9] = target: Beta-1 adrenergic receptor (Homo sapiens) (UniProt P08588); settings: CHO; remark: listed apart in the source
[10] = target: Beta-1 adrenergic receptor (Homo sapiens) (UniProt P08588); settings: CHO; remark: listed apart in the source
[11] = target: Beta-2 adrenergic receptor (Homo sapiens) (UniProt P07550); settings: CHO; remark: listed apart in the source
[12] = target: Beta-2 adrenergic receptor (Homo sapiens) (UniProt P07550); settings: CHO; remark: listed apart in the source
[13] = target: Beta-3 adrenergic receptor (Homo sapiens) (UniProt P13945); test: Agonistic potency against Beta3-AR expressed in CHO cells by using cAMP-RIA assay; MA means minimal activity; type: functional, cell-based
[14] = target: Beta-2 adrenergic receptor (Homo sapiens) (UniProt P07550); test: Agonistic potency against BETA2-AR expressed in CHO cells by using cAMP-RIA assay;MA means minimal activity; type: functional, cell-based
[15] = target: Beta-3 adrenergic receptor (Homo sapiens) (UniProt P13945); test: Agonistic potency against Beta3-AR expressed in CHO cells by using cAMP-RIA assay;MA means minimal activity; type: functional, cell-based
[16] = target: Beta-2 adrenergic receptor (Homo sapiens) (UniProt P07550); test: Agonistic potency against BETA2-AR expressed in CHO cells by using CRE-LUC assay;MA means minimal activity; type: functional, cell-based
Outline: (§1)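 CHO cells transfected by electroporation (single 70-ms, 150-V pulse) with human receptor and CRE–luciferase reporter; seeded 40 000/well, grown 20 h, then exposed 4 h to drug at 10^-11–10^-4 M. Cells lysed, luciferase light read by luminometer, duplicates per concentration. Response as percent of maximum to (-)isoproterenol 10^-6 M; pKact = -log molar concentration giving 50% of own maximal response; mean ± SEM.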

[17] = target: Beta-1 adrenergic receptor (Homo sapiens) (UniProt P08588); test: Agonistic potency against BETA1-AR expressed in CHO cells by using CRE-LUC assay;MA means minimal activity; type: functional, cell-based
Outline: as §1

Sequence of Beta-3 adrenergic receptor (Homo sapiens) (P13945 whole entry, looked up): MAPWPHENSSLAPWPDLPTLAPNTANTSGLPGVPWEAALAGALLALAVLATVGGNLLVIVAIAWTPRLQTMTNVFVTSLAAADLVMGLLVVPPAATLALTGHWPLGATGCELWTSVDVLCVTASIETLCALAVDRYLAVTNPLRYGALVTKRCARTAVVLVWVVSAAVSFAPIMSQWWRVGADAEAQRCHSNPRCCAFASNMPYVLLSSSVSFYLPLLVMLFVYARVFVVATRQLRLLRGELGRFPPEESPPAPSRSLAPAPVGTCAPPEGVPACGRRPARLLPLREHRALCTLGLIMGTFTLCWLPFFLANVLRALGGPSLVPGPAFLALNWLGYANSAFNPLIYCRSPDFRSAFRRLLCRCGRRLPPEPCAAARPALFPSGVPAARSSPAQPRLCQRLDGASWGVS
Sequence of Beta-1 adrenergic receptor (Homo sapiens) (P08588 whole entry, looked up): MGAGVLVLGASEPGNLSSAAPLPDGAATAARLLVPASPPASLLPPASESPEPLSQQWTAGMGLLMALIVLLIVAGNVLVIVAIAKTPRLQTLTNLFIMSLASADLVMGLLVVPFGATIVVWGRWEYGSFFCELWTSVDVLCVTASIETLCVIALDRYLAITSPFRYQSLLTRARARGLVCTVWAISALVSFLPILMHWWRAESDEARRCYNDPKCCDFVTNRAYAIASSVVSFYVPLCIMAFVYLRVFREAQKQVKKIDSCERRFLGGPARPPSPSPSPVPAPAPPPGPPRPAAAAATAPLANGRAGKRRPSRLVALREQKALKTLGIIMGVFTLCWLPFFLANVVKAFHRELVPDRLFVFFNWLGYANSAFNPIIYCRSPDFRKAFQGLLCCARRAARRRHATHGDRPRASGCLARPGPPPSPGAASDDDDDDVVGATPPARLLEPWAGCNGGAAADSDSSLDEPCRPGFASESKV
Sequence of Beta-2 adrenergic receptor (Homo sapiens) (P07550 whole entry, looked up): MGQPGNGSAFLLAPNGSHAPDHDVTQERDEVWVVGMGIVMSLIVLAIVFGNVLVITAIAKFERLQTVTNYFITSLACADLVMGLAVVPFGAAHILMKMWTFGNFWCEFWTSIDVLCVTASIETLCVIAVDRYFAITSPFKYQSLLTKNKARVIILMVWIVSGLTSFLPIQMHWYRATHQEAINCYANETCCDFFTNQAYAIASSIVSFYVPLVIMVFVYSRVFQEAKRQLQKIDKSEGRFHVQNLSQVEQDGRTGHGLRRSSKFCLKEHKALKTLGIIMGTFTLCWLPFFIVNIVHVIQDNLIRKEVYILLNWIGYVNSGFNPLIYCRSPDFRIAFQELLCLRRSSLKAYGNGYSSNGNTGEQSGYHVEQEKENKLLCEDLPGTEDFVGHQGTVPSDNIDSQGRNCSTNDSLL

| IA [2] | pK [3] | IA [5] | pK [6] | pK [7] | IA [8] | MA [14] | further results | SMILES |
| --- | --- | --- | --- | --- | --- | --- | --- | --- |
| 120 | 8.76 | 52 | 8.84 |  |  |  | pK [1]: 8.11; IA [4]: 103 | COc1c(I)cc(CC2NCCc3cc(O)c(O)cc32)cc1I (stereo not drawn) |
| 95 | 8.6 | 95 | 8.33 |  |  |  | pK [1]: 8.7; IA [4]: 109 | COc1cc(C[C@@H]2NCCc3cc(O)c(O)cc32)cc(OC)c1OC |
| 106 | 7.88 | 44 | 6.87 | 7.45 | 90 |  | IA [9]: 58; pK [10]: 5.71; IA [11]: 38; pK [12]: 6.36 | COc1c(I)cc(CC2NCCc3cc(O)ccc32)cc1I (stereo not drawn) |
|  |  |  |  | 7.74 | 100 |  |  | CC(C)NCC(O)c1ccc(O)c(O)c1 (stereo not drawn) |
| 20 |  | 3 |  |  |  |  | MA [13]: Partial agonist | COc1c(I)cc(CC2NCCc3c2cc(Br)c(O)c3Br)cc1I (stereo not drawn) |
| 31 | 8.25 | 26 |  |  |  | Partial agonist |  | COc1c(I)cc(CC2NCCc3c2ccc(O)c3Br)cc1I (stereo not drawn) |
| 35 | 7.92 | 4 |  |  |  | Partial agonist |  | COc1c(I)cc(CC2NCCc3cc(O)c(I)cc32)cc1I (stereo not drawn) |
| 8 |  | 65 | 6.77 |  |  |  | MA [15]: Partial agonist | COc1c(I)cc(CC2NCCc3c2ccc(O)c3I)cc1I (stereo not drawn) |
| 18 |  | 6 |  |  |  | Partial agonist | MA [15]: Partial agonist | COc1c(I)cc(CC2NCCc3c2cc(I)c(O)c3I)cc1I (stereo not drawn) |
| 52 | 8.2 | 15 |  | 7.54 | 62 | Partial agonist | MA [16]: Partial agonist; IA [9]: 22; MA [17]: Partial agonist; IA [11]: 21 | COc1c(I)cc(CC2NCCc3ccccc32)cc1I (stereo not drawn) |

From ChEMBL document CHEMBL1133701, “Synthesis and human beta-adrenoceptor activity of 1-(3,5-diiodo-4- methoxybenzyl)-1,2,3,4-tetrahydroisoquinolin-6-ol derivatives in vitro” (J Med Chem, 2000)
